Consider 13 molecules from paper PMC11375963 (RSC Advances, 2024).

One data set can be described thus: Cytotoxicity. The conditions noted are these: mouse, BV2 microglial cells. The class given is cell-based. In a few lines: (§1)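 Mouse BV2 microglia in DMEM with 10% FBS and 1% penicillin–streptomycin, 37 °C, 5% CO2. Seeded at 2 × 10^4 cells/well for 24 h, then exposed to test compound (0, 5, 10, 20, 40, 80 μM) for 24 h. MTT at 500 μg mL−1 for 3 h, formazan dissolved in DMSO, A570. Mean ± SD (n = 3); one-way ANOVA with Dunnett versus vehicle.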

The next data set deals with MCP-1. Nature of the data set: MCP-1 release. Conditions: LPS-induced BV2 cells, pretreatment, concentration-dependent manner (Fig. 4 and 5). The format is cell-based.
The next data set concerns TNF-α. Nature of the data set: TNF-α release. The class given is cell-based. Conditions: LPS-induced BV2 cells, pretreatment, concentration-dependent manner (Fig. 4 and 5).
The test system of a further data set is BV2 microglial cells. Briefly: Cytotoxicity. The class given is cell-based. Conditions: 24 hours, MTT, mean ± SD (n = 3). The essentials: as §1
The next data set deals with IL-6. Nature of the data set: IL-6 release. Conditions: LPS-induced BV2 cells, pretreatment, concentration-dependent manner (Fig. 4 and 5). The format is cell-based.
Data set [1] relates to LPS-induced RAW264.7 cells. The conditions noted are these: cited from earlier work.
The test system of a further data set is NF-κB (p65). Briefly: Western blot of LPS-induced NF-κB. The class given is cell-based. The conditions noted are these: pretreated 1 hour with the highest safety dose, LPS for 1 hour (Fig. 6). In a few lines: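 BV2 cells (2 × 10^6 per 6 cm dish) got the highest non-cytotoxic test-compound concentration for 1 h, then LPS for 1 h. Lysates were centrifuged (4 °C, 12 000 rpm, 10 min), Bradford-quantified, 40 μg run on 10% SDS–PAGE and semi-dry blotted to nitrocellulose. P-p65, p65 (1:1000) and β-actin (1:2000) were detected by HRP anti-rabbit and ECL, then densitometry; one-way ANOVA/Bonferroni versus LPS.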

`O=C(O)c1ccc(CO)cc1` [Compound 15, 4-hydroxymethyl benzoic acid]: in “Cytotoxicity”, the viability at 24 h, 5 µM worked out at 103 ± 1.97%; the viability at 24 h, 10 µM came out at 105 ± 3.91%; the viability at 24 h, 20 µM was 111 ± 2.26%; the viability at 24 h, 40 µM was 108 ± 2.12%. For the same molecule, the viability at 24 h, 80 µM in “Cytotoxicity” is 104 ± 3.05%.

On to `COc1cc2c(ccc3cc(OC)c(O)c(OC)c32)cc1O` [Compound 8, 3,7-dihydroxy-2,4,6-trimethoxyphenanthrene], for which, in “Cytotoxicity”, the viability at 24 h, 5 µM was found to be 106.3 ± 0.36%; the viability at 24 h, 10 µM stood at 100 ± 6.16%; the viability at 24 h, 20 µM was determined as 108.2 ± 0.53%; the viability at 24 h, 40 µM is 113 ± 1.57%. For the same molecule, the viability at 24 h, 80 µM in “Cytotoxicity” amounted to 94.4 ± 21.2%.

On to `COc1cc(C(=O)O)ccc1O` [Compound 11, vanillic acid], for which, in “Cytotoxicity”, the viability at 24 h, 5 µM is 102.9 ± 0.86%; the viability at 24 h, 10 µM was 99.7 ± 1.55%; the viability at 24 h, 20 µM was 98.77 ± 0.86%; the viability at 24 h, 40 µM amounted to 94.8 ± 2.82%. The viability at 24 h, 80 µM in “Cytotoxicity” is 86.4 ± 4.09%.

As for coelonin [Compound 6], the “Effect on release of MCP-1” value with MCP-1 is “significantly reduced”. For the same molecule, in the data set on TNF-α, the “Effect on release of TNF-α” value was “significantly reduced”. Also, the “Percentage viability (%)” value amounted to 106.33 ± 4.65% in the data set on BV2 microglial cells (5 μM); 108.08 ± 5.54% in the data set on BV2 microglial cells (10 μM); 105.55 ± 7.76% with BV2 microglial cells (20 μM); 76.69 ± 2.86 % with BV2 microglial cells (40 μM); 44.78 ± 13.23 % in the data set with BV2 microglial cells (80 μM). Besides, the “Effect on release of IL-6” value in the data set on IL-6 is listed as “significantly reduced”. The Anti-inflammatory activity result in data set [1] is “anti-inflammatory activity”.

`COc1cc(O)cc2c1-c1c(O)cccc1CC2` [Compound 7, hircinol]: in the data set “Cytotoxicity”, the viability at 24 h, 5 µM came out at 105 ± 4.37%; the viability at 24 h, 10 µM was 108 ± 3.16%; the viability at 24 h, 20 µM stood at 112 ± 2.51%; the viability at 24 h, 40 µM is 111 ± 1.88%. The viability at 24 h, 80 µM in the data set “Cytotoxicity” was found to be 104 ± 9.12%.

Regarding `O=C(O)c1ccc(O)cc1` [Compound 10, p-hydroxybenzoic acid], in “Cytotoxicity”, the viability at 24 h, 5 µM amounted to 101 ± 2.85%; the viability at 24 h, 10 µM is 96.6 ± 1.58%; the viability at 24 h, 20 µM came out at 104 ± 7.79%; the viability at 24 h, 40 µM amounted to 95.8 ± 4.1%. Moreover, the viability at 24 h, 80 µM in the data set “Cytotoxicity” worked out at 85.1 ± 9.87%.

Take `COC1=CC(=O)c2c(ccc3cc(OC)c(OC)c(OC)c23)C1=O` [Compound 1, 2,5,6,7-tetramethoxy-1,4-phenanthrenequinone]: in the data set with MCP-1, the “Effect on release of MCP-1” value is recorded as “significantly reduced”. In addition, the “Effect on release of TNF-α” value in the data set with TNF-α is given as “significantly reduced”. In “Cytotoxicity”, the viability at 24 h, 5 µM was 101 ± 3.33%; the viability at 24 h, 10 µM worked out at 101.5 ± 0.67%; the viability at 24 h, 20 µM worked out at 105 ± 7.09%; the viability at 24 h, 40 µM is 102 ± 8.6%. Also, the viability at 24 h, 80 µM in the data set “Cytotoxicity” was determined as 73.7 ± 18.5%. Besides, in the data set with IL-6, the “Effect on release of IL-6” value is reported as “significantly reduced”.

As to `COc1ccc2c(c1O)CCc1cc(O)cc(OC)c1-2` [Compound 4, 9,10-dihydro-2,5-dimethoxy-1,7-phenanthrenediol], in the data set “Cytotoxicity”, the viability at 24 h, 5 µM came out at 102 ± 3.53%; the viability at 24 h, 10 µM was 99.3 ± 5.77%; the viability at 24 h, 20 µM was 101 ± 2.3%; the viability at 24 h, 40 µM came to 95.3 ± 3.88%. Besides, in the data set “Cytotoxicity”, the viability at 24 h, 80 µM came to 49.1 ± 24.6%.

For `COc1cc2ccc3cccc(O)c3c2c(OC)c1O` [Compound 9, bulbophyllanthrin], in the data set “Cytotoxicity”, the viability at 24 h, 5 µM worked out at 102 ± 2.99%; the viability at 24 h, 10 µM was 101 ± 4.09%; the viability at 24 h, 20 µM stood at 105 ± 3.47%; the viability at 24 h, 40 µM was 105 ± 5.59%. For the same molecule, the viability at 24 h, 80 µM in “Cytotoxicity” was found to be 112 ± 5.8%.

Take `O=Cc1ccc(O)cc1` [Compound 5, p-hydroxybenzaldehyde]: in “Cytotoxicity”, the viability at 24 h, 5 µM is 105 ± 1.81%; the viability at 24 h, 10 µM was found to be 104 ± 7.68%; the viability at 24 h, 20 µM was 101 ± 7.37%; the viability at 24 h, 40 µM worked out at 101 ± 14.9%. In addition, the viability at 24 h, 80 µM in the data set “Cytotoxicity” was found to be 94.5 ± 21.6%.

In the case of `COc1cc(O)c(Cc2ccc(O)cc2)c2c1-c1ccc(O)cc1CC2` [Compound 14, 1-(4-hydroxylbenzyl)-4-methoxy 9,10-dihydrophenanthrene 2,7-diol], the “Effect on release of MCP-1” value in the data set with MCP-1 is given as “significantly reduced”. Moreover, the “Effect on release of TNF-α” value in the data set on TNF-α is on record as “significantly reduced”. Besides, in “Cytotoxicity”, the viability at 24 h, 5 µM was determined as 108 ± 3.2%; the viability at 24 h, 10 µM stood at 97.9 ± 8.91%; the viability at 24 h, 20 µM was found to be 91.9 ± 1.47%; the viability at 24 h, 40 µM is 65.9 ± 4.08%. Besides, the viability at 24 h, 80 µM in the data set “Cytotoxicity” worked out at 26.7 ± 14.7%. In the data set with IL-6, the “Effect on release of IL-6” value was “significantly reduced”.

`COc1cc(/C=C/C(=O)NCCc2ccc(O)cc2)ccc1O` [Compound 17, N-trans-feruloyl tyramine]: in “Cytotoxicity”, the viability at 24 h, 5 µM was determined as 107 ± 6.44%; the viability at 24 h, 10 µM worked out at 97.3 ± 7.01%; the viability at 24 h, 20 µM came out at 101 ± 8.73%; the viability at 24 h, 40 µM is 101 ± 5.33%. The viability at 24 h, 80 µM in “Cytotoxicity” came to 84.9 ± 5.53%.

For `COC1=CC(=O)c2ccc3cc(OC)c(OC)c(OC)c3c2C1=O` [Compound 3, 3,5,6,7-tetramethoxy-1,4-phenanthrenequinone], the “Effect on release of MCP-1” value in the data set on MCP-1 was “significantly reduced”. Also, in the data set on NF-κB (p65), the “Effect on LPS-induced NF-κB (p65) phosphorylation (P-p65-NF-κB/p65-NF-κB ratio)” value is on record as “significantly suppressed”. Further, the “Effect on release of TNF-α” value with TNF-α is on record as “significantly reduced”. For the same molecule, in the data set “Cytotoxicity”, the viability at 24 h, 5 µM came out at 99.9 ± 1.96%; the viability at 24 h, 10 µM was 95.6 ± 7.44%; the viability at 24 h, 20 µM was determined as 94.9 ± 3.76%; the viability at 24 h, 40 µM amounted to 88.8 ± 6.76%. The viability at 24 h, 80 µM in the data set “Cytotoxicity” came to 55.1 ± 26.4%. Further, in the data set on IL-6, the “Effect on release of IL-6” value is listed as “significantly reduced”.
